Experimental data taken from ChEMBL document CHEMBL4004805, “Tacrine-resveratrol fused hybrids as multi-target-directed ligands against Alzheimer's disease” (Eur J Med Chem, 2017).
Calls of active or inactive are those of the source. The calls are words filed in the database; no cut-off is given here.

Columns and labels:
[1] = Neurotoxicity against Wistar rat primary cerebellar granule neurons assessed as decrease in cell survival at 5 uM after 24 hrs by MTT assay; assay type: toxicity, cell-based; conditions: primary cerebellar granule neuron
In short: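 Cerebellar granule neurons came from 7-day-old Wistar rat pups, plated on poly-L-lysine in BME with 10% FBS and 25 mM KCl. Cytosine arabinoside (10 µmol/L) was added at 16 h. At 7 DIV, cells were moved to serum-free medium and exposed to 0–50 µM compound for 24 h. Survival was read by MTT at 570 nm as % of control; mean ± SE, four experiments at least in quadruplicate.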

[2] = biological target: Cholinesterase (Homo sapiens) (UniProt P06276); experiment: Inhibition of butyrylcholinesterase isolated from human plasma at 10 uM using butyrylthiocholine as substrate preincubated for 5 mins followed by substrate addition measured every 2 mins by Ellman's method
In short: (§1)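 Buffer was 0.1 M potassium phosphate, pH 7.4, with DTNB and enzyme (10 µL of 2.0 units/mL stock) in a 100 µL mix. Substrate was iodide salt (20 µL of 0.01 M). Inhibitor range 10-3–10-9 M. Absorbance rise read at 412 nm, 37 °C. Each concentration run in triplicate. IC50 is the concentration giving 50% loss of activity. Screening done at 10 µM before IC50 work.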

Acetylcholinesterase [3] = biological target: T1, Acetylcholinesterase (Homo sapiens, UniProt P22303); experiment: Inhibition of acetylcholinesterase isolated from human red blood cells at 10 uM using acetylthiocholine as substrate preincubated for 5 mins followed by substrate addition measured every 2 mins by Ellman's method; in short: as §1
HepG2 = experiment: Hepatotoxicity against human HepG2 cells assessed as decrease in cell viability at 5 to 50 uM after 24 hrs by MTT assay; assay type: toxicity, cell-based; conditions: hepg2, 24 h
In short: (§2)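 HepG2 cells in high-glucose DMEM with 10% FBS were seeded at 8 x 10^3 cells/well, then exposed to 0–50 µM compound for 24 h in serum-free medium. MTT (0.1 mg/mL) was added for 20 min at 37 °C in the dark, formazan dissolved in Tris-HCl/5% Triton X-100, absorbance read at 570 nm. Viability as % of control; mean ± SE, four experiments at least in quadruplicate.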

[4] = Hepatotoxicity against human HepG2 cells assessed as cell viability at 5 to 50 uM after 24 hrs by MTT assay relative to control; assay type: toxicity, cell-based; conditions: read-out: Activity; in short: as §2
[5] = biological target: Amyloid-beta precursor protein (Homo sapiens) (UniProt P05067); experiment: Inhibition of amyloid beta 42 (unknown origin) self aggregation at 50 uM by ThT-based fluorometric method relative to control
In short: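 Pretreated Aβ42 (50 µM final) was incubated at 30 °C in 10 mM phosphate buffer pH 8.0 with 10 mM NaCl, with or without inhibitor (50 µM). Samples were then diluted in 50 mM glycine-NaOH pH 8.5 containing 1.5 µM ThT. Fluorescence (ex 446/em 490 nm) was scanned for 300 s, plateau values averaged minus ThT background, giving % inhibition.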

[6] = Neurotoxicity against Wistar rat primary cerebellar granule neurons assessed as decrease in cell survival at 25 to 50 uM after 24 hrs by MTT assay; assay type: toxicity, cell-based; conditions: primary cerebellar granule neuron
Acetylcholinesterase [7] = biological target: T1, Acetylcholinesterase; experiment: Inhibition of acetylcholinesterase isolated from human red blood cells using acetylthiocholine as substrate preincubated for 5 mins followed by substrate addition measured every 2 mins by Ellman's method; in short: as §1
[8] = Antioxidant activity of the compound assessed as DPPH radical scavenging activity after 30 mins; assay type: functional
In short: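 DPPH (0.2 mM solution) was mixed 1:1 in methanol with compound (10-3–10-6 M). After 30 min at laboratory temperature, absorbance was read at 517 nm. Triplicates per concentration; EC50 is the concentration giving a 50% decrease in DPPH activity.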

[9] = biological target: Cholinesterase (Homo sapiens) (UniProt P06276); experiment: Inhibition of butyrylcholinesterase isolated from human plasma up to 100 uM using butyrylthiocholine as substrate preincubated for 5 mins followed by substrate addition measured every 2 mins by Ellman's method; in short: as §1
Primary glial cell [10] = experiment: Immunomodulatory activity in LPS-induced Wistar rat primary glial cells assessed as decrease in TREME2 expression after 24 hrs by Western blot method; assay type: functional, cell-based
In short: (§3)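 Rat primary microglia or astrocytes were exposed 24 h to LPS with compound (0–50 µM), then lysed; protein was measured by Lowry. Immunoblots used anti-iNOS, anti-TREM2 or anti-MRC1 with GAPDH as loading control, read by ECL and densitometry. Values are % of LPS alone; mean ± SE of 3 experiments.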

Primary glial cell [11] = experiment: Immunomodulatory activity in LPS-induced Wistar rat primary glial cells assessed as decrease in MRC1 expression at 10 to 50 uM after 24 hrs by Western blot method; assay type: functional, cell-based; in short: as §3
[12] = Neurotoxicity against Wistar rat primary cerebellar granule neurons assessed as decrease in cell survival at 5 to 50 uM after 24 hrs by MTT assay; assay type: toxicity, cell-based; conditions: primary cerebellar granule neuron
Primary glial cell [13] = experiment: Immunomodulatory activity in LPS-induced Wistar rat primary glial cells assessed as decrease in TREME2 mRNA expression after 24 hrs; assay type: functional, cell-based
Astrocyte [14] = experiment: Immunomodulatory activity in LPS-induced Wistar rat primary astrocytes assessed as decrease in iNOS expression at 10 to 50 uM after 24 hrs by Western blot method; assay type: functional, cell-based; in short: as §3
Primary glial cell [15] = experiment: Immunomodulatory activity in LPS-induced Wistar rat primary glial cells assessed as decrease in iNOS mRNA expression after 24 hrs; assay type: functional, cell-based
Astrocyte [16] = experiment: Antineuroinflammatory activity against LPS-induced Wistar rat primary astrocytes assessed as decrease in nitrite production after 24 hrs by Griess method; assay type: functional, cell-based
In short: (§4)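 Microglia (shaken off) and astrocytes (trypsinized remainder) came from newborn Wistar rat cortical mixed glia grown 10–13 days. Cells were co-treated 24 h with LPS and compound (10–50 µM). Nitrite in the medium was measured by Griess reaction (sulfanilamide 5 mM, NEDA 40 mM) against a NaNO2 standard curve. Mean ± SE of 3 experiments, each at least in quadruplicate.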

Microglia [17] = experiment: Antineuroinflammatory activity against LPS-induced Wistar rat primary microglia cells assessed as decrease in nitrite production after 24 hrs by Griess method; assay type: functional, cell-based; in short: as §4
Microglia [18] = experiment: Immunomodulatory activity in LPS-induced Wistar rat primary microglia cells assessed as decrease in iNOS expression at 10 to 50 uM after 24 hrs by Western blot method; assay type: functional, cell-based; in short: as §3
Acetylcholinesterase [19] = biological target: Acetylcholinesterase (Electrophorus electricus, UniProt O42275); experiment: Displacement of propidium iodide from electric eel AChE by spectrofluorometric method
In short: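 Back-titration of a preformed EeAChE (2 µM)–propidium iodide (8 µM) complex in 1.0 mM Tris-HCl pH 8.0, with inhibitor added stepwise (final 8–56 µM; methanol stock). Fluorescence read at 635 nm, excitation 535 nm. Blanks were run for propidium alone, inhibitor plus propidium, and enzyme alone. KD derived by the Taylor–Lappi treatment, taking propidium KD = 0.7 µM.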

Cholinesterase (Homo sapiens), sequence (P06276 whole entry): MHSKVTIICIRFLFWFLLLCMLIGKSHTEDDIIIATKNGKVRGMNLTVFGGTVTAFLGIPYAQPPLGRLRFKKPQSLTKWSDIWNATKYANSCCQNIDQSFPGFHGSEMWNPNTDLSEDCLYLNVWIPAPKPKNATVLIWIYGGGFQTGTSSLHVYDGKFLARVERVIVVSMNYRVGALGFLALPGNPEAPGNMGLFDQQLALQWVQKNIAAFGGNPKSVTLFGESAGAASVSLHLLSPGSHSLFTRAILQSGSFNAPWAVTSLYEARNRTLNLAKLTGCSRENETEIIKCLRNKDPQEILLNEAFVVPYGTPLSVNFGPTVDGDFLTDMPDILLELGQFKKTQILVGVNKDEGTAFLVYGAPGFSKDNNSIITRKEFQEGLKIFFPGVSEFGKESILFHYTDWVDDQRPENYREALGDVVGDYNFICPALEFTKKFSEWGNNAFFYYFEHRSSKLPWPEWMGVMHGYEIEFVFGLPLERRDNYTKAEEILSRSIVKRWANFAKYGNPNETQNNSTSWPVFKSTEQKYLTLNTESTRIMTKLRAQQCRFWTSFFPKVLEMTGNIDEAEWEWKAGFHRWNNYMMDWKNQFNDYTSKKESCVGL
T1 sequence (P22303 whole entry): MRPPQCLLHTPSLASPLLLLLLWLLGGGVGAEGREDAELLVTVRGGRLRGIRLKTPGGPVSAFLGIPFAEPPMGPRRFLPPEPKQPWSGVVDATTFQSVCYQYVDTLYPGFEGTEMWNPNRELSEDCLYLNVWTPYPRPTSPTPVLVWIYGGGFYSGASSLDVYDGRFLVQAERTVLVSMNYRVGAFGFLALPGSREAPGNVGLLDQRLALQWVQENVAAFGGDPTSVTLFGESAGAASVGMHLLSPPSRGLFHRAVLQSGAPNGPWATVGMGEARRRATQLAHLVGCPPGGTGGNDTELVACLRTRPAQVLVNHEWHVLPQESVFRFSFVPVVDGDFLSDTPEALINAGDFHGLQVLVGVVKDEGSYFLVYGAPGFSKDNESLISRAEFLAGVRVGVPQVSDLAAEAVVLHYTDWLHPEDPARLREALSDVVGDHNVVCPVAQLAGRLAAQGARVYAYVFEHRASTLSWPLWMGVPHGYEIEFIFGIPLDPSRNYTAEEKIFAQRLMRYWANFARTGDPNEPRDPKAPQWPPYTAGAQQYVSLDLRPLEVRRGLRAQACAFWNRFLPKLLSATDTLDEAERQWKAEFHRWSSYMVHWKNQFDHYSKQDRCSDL
Amyloid-beta precursor protein (Homo sapiens), sequence (P05067 whole entry): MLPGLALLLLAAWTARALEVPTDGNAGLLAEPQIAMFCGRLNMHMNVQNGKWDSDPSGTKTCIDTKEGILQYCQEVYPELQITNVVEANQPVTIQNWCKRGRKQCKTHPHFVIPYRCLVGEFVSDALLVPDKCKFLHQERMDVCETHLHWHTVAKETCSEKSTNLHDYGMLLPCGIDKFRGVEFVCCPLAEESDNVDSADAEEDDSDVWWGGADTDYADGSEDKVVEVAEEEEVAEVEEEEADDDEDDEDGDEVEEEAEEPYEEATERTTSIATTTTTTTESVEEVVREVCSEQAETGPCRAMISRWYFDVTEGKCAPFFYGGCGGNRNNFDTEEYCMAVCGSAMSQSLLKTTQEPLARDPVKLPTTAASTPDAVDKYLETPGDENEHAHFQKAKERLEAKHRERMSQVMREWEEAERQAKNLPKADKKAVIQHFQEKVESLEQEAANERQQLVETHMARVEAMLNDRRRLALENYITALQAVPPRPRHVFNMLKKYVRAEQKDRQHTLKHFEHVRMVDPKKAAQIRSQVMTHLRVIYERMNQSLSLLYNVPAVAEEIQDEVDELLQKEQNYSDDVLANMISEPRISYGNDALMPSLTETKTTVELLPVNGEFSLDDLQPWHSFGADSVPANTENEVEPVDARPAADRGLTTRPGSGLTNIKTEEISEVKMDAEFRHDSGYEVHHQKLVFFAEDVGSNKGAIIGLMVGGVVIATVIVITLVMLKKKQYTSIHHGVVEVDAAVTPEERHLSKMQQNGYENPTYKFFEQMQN
Acetylcholinesterase (Electrophorus electricus, UniProt O42275), sequence (O42275 whole entry): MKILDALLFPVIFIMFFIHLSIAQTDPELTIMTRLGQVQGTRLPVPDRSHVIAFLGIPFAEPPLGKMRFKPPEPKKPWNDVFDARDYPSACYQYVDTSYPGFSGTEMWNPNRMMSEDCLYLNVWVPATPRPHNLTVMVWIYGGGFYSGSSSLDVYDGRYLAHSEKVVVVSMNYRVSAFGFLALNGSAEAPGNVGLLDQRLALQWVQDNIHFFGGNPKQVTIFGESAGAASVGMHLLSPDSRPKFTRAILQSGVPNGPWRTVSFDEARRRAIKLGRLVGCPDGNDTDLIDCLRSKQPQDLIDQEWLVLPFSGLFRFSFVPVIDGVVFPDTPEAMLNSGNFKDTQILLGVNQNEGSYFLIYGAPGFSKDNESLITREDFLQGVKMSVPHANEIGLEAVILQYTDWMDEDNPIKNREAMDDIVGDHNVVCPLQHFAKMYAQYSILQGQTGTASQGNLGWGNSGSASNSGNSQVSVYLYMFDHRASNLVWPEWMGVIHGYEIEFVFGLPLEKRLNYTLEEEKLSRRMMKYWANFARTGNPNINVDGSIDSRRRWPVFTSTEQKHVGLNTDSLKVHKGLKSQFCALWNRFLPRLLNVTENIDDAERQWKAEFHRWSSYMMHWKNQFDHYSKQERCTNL

| Compound | Activity [1] | inhibition [2] | inhibition (Acetylcholinesterase [3]) | Activity (HepG2) | inhibition [5] | IC50 (Acetylcholinesterase [7]) | EC50 [8] | further results |
| --- | --- | --- | --- | --- | --- | --- | --- | --- |
| COc1cc(CCc2ccc(Nc3c4c(nc5ccc(OC)cc35)CCCC4)cc2)cc(OC)c1 | Toxic | inactive | inactive | Toxic |  |  |  |  |
| COc1cc(/C=C/c2ccc(Nc3c4c(nc5cc(Cl)ccc35)CCCC4)cc2)cc(OC)c1 | Toxic | inactive | inactive |  | 21.6% |  |  | viability at 24 h, up to 50 µM [4]: 70% |
| COc1cc(/C=C/c2ccc(Nc3c4c(nc5ccc(OC)cc35)CCCC4)cc2)cc(OC)c1 | Toxic | inactive | inactive | Toxic |  |  |  |  |
| Oc1cc(O)cc(CCc2ccc(Nc3c4c(nc5cc(Cl)ccc35)CCCC4)cc2)c1 |  | inactive |  | Toxic | 37.3% | 1.3 µM | > 5000 µM | Activity [6]: Toxic |
| Oc1ccc(/C=C/c2cc(O)cc(O)c2)cc1 [RESVERATROL] |  |  | inactive | Non-Toxic | 30% |  | 25.6 µM | inhibition [9]: inactive |
| COc1cc(/C=C/c2ccc(Nc3c4c(nc5ccccc35)CCCC4)cc2)cc(OC)c1 |  | inactive | inactive | Toxic |  |  |  | Activity [6]: Toxic |
| COc1cc(CCc2ccc(Nc3c4c(nc5ccccc35)CCCC4)cc2)cc(OC)c1 | Toxic | inactive |  | Toxic |  | 14.2 µM |  |  |
| Cc1c(C)c2c(c(C)c1O)CCC(C)(C(=O)O)O2 (stereo unspecified) [TROLOX] |  |  |  |  |  |  | 16.2 µM |  |
| Oc1cc(O)cc(/C=C/c2ccc(Nc3c4c(nc5cc(Cl)ccc35)CCCC4)cc2)c1 |  | inactive |  | Toxic | 31.2% | 8.8 µM | > 5000 µM | Activity (Primary glial cell [10]): Dose-dependent effect; Activity (Primary glial cell [11]): Active; Activity [12]: Non-Toxic; Activity (Primary glial cell [13]): Active; Activity (Astrocyte [14]): Active; Activity (Primary glial cell [15]): Active; Activity (Astrocyte [16]): Dose-dependent effect; Activity (Microglia [17]): Dose-dependent effect; Activity (Microglia [18]): Active |
| COc1cc(CCc2ccc(Nc3c4c(nc5cc(Cl)ccc35)CCCC4)cc2)cc(OC)c1 | Toxic | inactive |  | Toxic | 17.6% | 0.8 µM | 155 µM | Kd (Acetylcholinesterase [19]): 7.31 µM |
| COc1ccc2nc3c(c(N)c2c1)CCCC3 |  |  |  |  | < 5% |  |  |  |
| CC(=O)N[C@@H](CS)C(=O)O [ACETYLCYSTEINE] |  |  |  |  |  |  | 28 µM |  |
